The source of these data is ChEMBL document CHEMBL4513216, “Probing the Open Global Health Chemical Diversity Library for Multistage-Active Starting Points for Next-Generation Antimalarials” (ACS Infect Dis, 2020).

Molecules are shown by their SMILES.

The data set is described as follows: Toxicity liver stage against HepG2, at 10uM. The arrangement: test concentration 10 uM, cell line HepG2-A16-CD81EGFP. The format is cell-based. The following applies: human, HepG2-A16-CD81EGFP cells; read-out: INHIBITION
An outline of the steps: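 Uninfected HepG2-A16-CD81EGFP cells, 3 × 10^3 per well, 1536-well, plated on prespotted compound at 10 μM final, parasite-free screening media added to match infected plates; puromycin 10 μM positive, DMSO 0.5% negative; run in parallel with 48 h PbLuc assay at 37 °C, 5% CO2; viability by CellTiter-Glo luminescence, normalized to controls.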
On to `O=C1CCNc2ncc(-c3ccc(Cl)cc3)cc2CN1C1CC1`, for which the cytotoxicity at 10 µM was determined as 9.78%.
Turning to `CC(C)C1CC(=O)Nc2c1cnn2Cc1ccco1` (centres undefined), the cytotoxicity at 10 µM came out at 1.27%.
For the molecule `Cc1cc(C)n(CCN2CCN(C(=O)c3ccccc3Br)CC2)n1`, the cytotoxicity at 10 µM is -4.86%.
Consider `COCCN1C2(CCN(C(=O)c3cccs3)C2)c2ccccc2S1(=O)=O` (centres undefined), for which the cytotoxicity at 10 µM was -131%.
Consider `CCCc1noc(-c2ccc(-n3ncc(C(=O)O)c3C)nc2)n1`, for which the cytotoxicity at 10 µM was -1.4%.
Take `CS(=O)(=O)N1CCC(C(=O)N2CCC3(CC2)OCCCO3)CC1`: the cytotoxicity at 10 µM was 1.91%.
Take `CN(C)C(=O)[C@H]1C[C@@H]2CCN(C3CCOCC3)C[C@H]2O1`: the cytotoxicity at 10 µM is -4.15%.
To `Cc1nn(Cn2ccc(C(=O)N3CCCC3)n2)c(C)c1Cl` belongs 0.748%; to `CCOCCCNC(=O)c1nn(CC)cc1Cl`, 2.06%; to `CC(O)c1cn(Cc2ccc(Cl)cc2Cl)nn1` (centres undefined), 15.5%.
Turning to `CC(NCC1(N(C)C)CCOCC1)c1ccc(S(C)(=O)=O)cc1` (centres undefined), the cytotoxicity at 10 µM was -3.27%.
To `CCOCCC(=O)N1CCCC(c2cc(C(F)(F)F)[nH]n2)C1` (centres undefined) belongs -0.819%; to `Cc1noc(C)c1CNC(=O)Nc1ccc(N2CCSCC2)cc1`, -1.61%; to `COc1cc(CNc2nc(N3CCOCC3)ns2)cc(OC)c1OC`, -5.23%.
As to `Cc1cc(C)n(-c2cncc(N3CCC(C(=O)N(C)C)CC3)n2)n1`, the cytotoxicity at 10 µM was -16%.
`O=C(NCc1cccnc1)NCC(O)c1cccc(C(F)(F)F)c1` (centres undefined): the cytotoxicity at 10 µM was -2.64%.
To `Cn1cnnc1-c1ccnc(NCc2ccc(Br)cc2)c1` belongs 2.87%; to `O=C(c1c(O)cnc2ccccc12)N1CCCSCC1`, -9.7%.
With `COc1ncccc1NC(=O)N1CCC(CNC(C)=O)CC1`, the cytotoxicity at 10 µM is 3.61%.
Consider `CCOC(=O)NC(CNC(=O)c1ncccn1)CC(C)C` (centres undefined), for which the cytotoxicity at 10 µM is -4.92%.
In the case of `COc1ncccc1CN1CCn2c(Cn3cncn3)cnc2C1`, the cytotoxicity at 10 µM is -3.17%.
As for `Cc1cc2[nH]c(CN3CCCCC3c3cccc(F)c3)cc(=O)n2n1` (centres undefined), the cytotoxicity at 10 µM came out at 1.29%.
Regarding `CC(C)N(C)C(=O)Cn1ncc(N(C)CCc2ccccc2)cc1=O`, the cytotoxicity at 10 µM came to 0.562%.
As for `Cc1csc(CNc2nc3c(s2)c(C)nn3C)n1`, the cytotoxicity at 10 µM is -109%.
As for `Cc1c[nH]c(CN2CC[C@@]3(O)CCN(C(=O)C4CCCC4)C[C@H]3C2)n1`, the cytotoxicity at 10 µM was found to be 3.11%.
To `Cc1oncc1S(=O)(=O)N1CCCC(C)(Cc2ccc3c(c2)OCO3)C1` (centres undefined) belongs 1.3%.
The figure for `NCC1Cc2cc(-c3cnccn3)cc(Cl)c2O1` (centres undefined) is 6.82%.
For the molecule `CCc1cc(NC2CCN(Cc3ccccc3F)CC2)n2nccc2n1`, the cytotoxicity at 10 µM was -6%.
To `CCC[C@@H]1CN(C(=O)c2ccccc2-c2ncc[nH]2)C[C@H]1N(C)C` belongs -3.17%; to `Cc1cccc(=O)n1CCCNc1nc(N(C)C)nc2c1CCNCC2`, -10.2%; to `COc1cc(C(=O)N2CCC(O)(CN3CCOCC3)C(C)(C)C2)ccn1` (centres undefined), -9.61%.
As to `O=C(NC1CCOCC1)C1CC(=O)N(Cc2ccccn2)C1` (centres undefined), the cytotoxicity at 10 µM is -0.0985%.
For the molecule `CC(C)n1cnnc1CN(C)C(=O)c1ccccc1N1CCOCC1`, the cytotoxicity at 10 µM turned out to be 1.47%.
`CCOC(=O)c1sc2ccsc2c1CNS(C)(=O)=O`: the cytotoxicity at 10 µM was -12%.
In the case of `CC(C)C(C)NC(=O)c1ncn2c1CN(C)S(=O)(=O)c1ccccc1-2` (centres undefined), the cytotoxicity at 10 µM is -132%.
For the molecule `CNC(=O)[C@@H]1C[C@H]2CN(C(=O)c3ccco3)C[C@H]2N1C`, the cytotoxicity at 10 µM was -2.85%.
To `COc1ccc(CN2CCn3cc(Cn4cccn4)nc3C2)cc1` belongs 13.4%.
As to `O=C1NCC2=Nc3ccccc3NC(c3ccccc3)C12` (centres undefined), the cytotoxicity at 10 µM worked out at 1.14%.
The figure for `CCCSCC(=O)N1C[C@@H]2CC[C@H]1CN(Cc1cccnc1)C2` is 1.64%.
